Compound activity from PubChem.
This is one part of a sample in which hits are shown more often than they occur.
VLA-4 inh: inhibition in a human VLA-4 binding assay. P13612. inhibition, % (about 7 µM as worked out from the volumes in the protocol). 330,000 compounds, 0.2% hits. VLA-4 expressing cells, ligand binding flow cytometry; in the data active = inhibition above about 50%
CHOP inhibitor: inhibitors of CHOP induction in ER stress response. CHO-K1 CHOP-promoter luciferase, tunicamycin-induced, 15-18 h. inhibition, % at 10 µM. 220,000 compounds, 3.8% hits;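 active = compounds that reduced the stress-induced luciferase reporter signal by more than about 70% of percent inhibition, limit read from the data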;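 also: 0% = tunicamycin plus vehicle and 100% = wells without tunicamycin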
UPR CHOP act: activators of apoptotic arm of unfolded protein response (CHOP); CHO-CHOP luciferase reporter, UPR activation, luminescence; percent of tunicamycin response over DMSO baseline; 330,000 compounds, 0.34% hits; activation, % at 10 µM; AID 449763;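 active = at 10 µM dose, activation of 40% or more, normalized to positive control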;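 also: 100% = tunicamycin at 10 µg/mL and 0% = DMSO alone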
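assay system = CHO CHOP reporter cells | amount = 500 CHO-CHOP cells per well | buffer or medium = F12 with 10% FBS | incubation = 16-18 h cell attachment, then 6 h compound exposure, 37 °C | detection = luminescence read with Steady-Glo | read-out = percent activation relative to tunicamycin control | controls = tunicamycin high control, DMSO low control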
UPR XBP1 act: activators of adaptive arm of unfolded protein response (XBP1) | CHO-XBP1 luciferase reporter, IRE1-XBP1 UPR activation, luminescence; percent of tunicamycin response, DMSO as zero | activation, % at 20 µM | 330,000 compounds, 0.33% hits | AID 463104;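 active = versus positive control, 20 µM dose yields 30% or more activation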;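 also: 100% = tunicamycin at 10 µg/mL and 0% = DMSO only wells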
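Assay system: CHO-XBP1 luciferase reporter cells; Schedule: 6 h treatment, 37 °C; Detection: glow luminescence from Steady-Glo reagent; Benchmarks: high control tunicamycin 10 µg/mL final, low control DMSO vehicle only.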
B2AR ag: activates human beta-2 adrenergic receptor causing internalization | P07550 | Am2.2-beta2AR cells, FAP receptor internalization, flow cytometry | response, % (concentration not given with the values) | 340,000 compounds, 0.43% hits | AID 504454;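 active = response above a set limit, near 3 SD of response in nonfluorescent compounds, cut at about 42% in these data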
* = called active by the depositor.

For CCOC(=O)CSC1=N/C(=C\c2ccc(OC)c(OC)c2)C(=O)N1C the results were VLA-4 inh 8, CHOP inhibitor 1, UPR CHOP act 2, UPR XBP1 act -1 and B2AR ag 4.
Screening Fc1ccc(-c2nnc(-c3ccc(Cl)cc3Cl)o2)cc1 returned VLA-4 inh 10, CHOP inhibitor 80*, UPR CHOP act -8, UPR XBP1 act -8 and B2AR ag -15.
For COc1ccc(/C=C2\CCc3ccccc3C2=O)cc1O the results were VLA-4 inh 19, UPR CHOP act 0, UPR XBP1 act 19 and B2AR ag 20.
For O=C(CC1CCC1)Nc1cccc2c([N+](=O)[O-])cccc12 the results were VLA-4 inh 0, UPR CHOP act -2, UPR XBP1 act -4 and B2AR ag -2.
`c1ccc(-c2nc(-c3cccs3)[nH]c2-c2ccccc2)cc1` gave VLA-4 inh -6, CHOP inhibitor 74*, UPR CHOP act 2, UPR XBP1 act -1 and B2AR ag -1.
`Cc1cc(C)n(-c2nc(NCC3CCCO3)c3c4c(sc3n2)COC(C)(C)C4)n1` (centres undefined) gave VLA-4 inh 1, CHOP inhibitor 95*, UPR CHOP act 0 and UPR XBP1 act 1.
For CC(C)(C)c1ccc(-c2nc(N)nc(N)n2)cc1 the results were VLA-4 inh 9, CHOP inhibitor 2, UPR CHOP act 7, UPR XBP1 act 3 and B2AR ag -1.
COc1ccc(/C=C2/SC(=S)N(n3c(C)ccc3C)C2=O)cc1 was read as VLA-4 inh 18, CHOP inhibitor 90*, UPR CHOP act 1, UPR XBP1 act -3 and B2AR ag 9.
`CC(C)c1nc(SCC(=O)N2CCN(c3ccccc3)CC2)c2c(=O)n(C)c(=O)n(C)c2n1` gave CHOP inhibitor 70*, UPR CHOP act 3, UPR XBP1 act 0 and B2AR ag 26.
Cn1c(-c2ccco2)n[nH]c1=S was read as VLA-4 inh -25, CHOP inhibitor -7, UPR CHOP act -1, UPR XBP1 act 0 and B2AR ag 11.
Cc1cccc(OCC(=O)Nc2ccc3c(C)cc(=O)oc3c2)c1 was read as VLA-4 inh 38, CHOP inhibitor 92*, UPR CHOP act 0, UPR XBP1 act 0 and B2AR ag 9.
For COc1ccccc1NC(=O)c1ccc2c(c1)N(CC(=O)NC(C)C)C(=O)C(C)(C)O2 the results were VLA-4 inh -1, UPR CHOP act 1, UPR XBP1 act -1 and B2AR ag 2.
`CC(C)NC(=O)c1cc(-c2ccco2)nn1-c1ccc(Cl)cc1` gave VLA-4 inh -3, UPR CHOP act 1, UPR XBP1 act -1 and B2AR ag 6.
Screening Cc1cccc(N2CCN(c3ccc(N4C(=O)CCCC4=O)cc3[N+](=O)[O-])CC2)c1C returned VLA-4 inh 22, CHOP inhibitor 84*, UPR CHOP act 0, UPR XBP1 act -2 and B2AR ag 3.
`CCCCNC(=O)[C@@](CC)(ONc1ccccc1C(F)(F)F)c1cccc2ccccc12` gave VLA-4 inh 5, UPR CHOP act 2, UPR XBP1 act -4 and B2AR ag 3.
`CN(C)c1ccc(C(CNC(=O)c2ccccc2F)c2c[nH]c3ccccc23)cc1` (centres undefined) gave VLA-4 inh 0, CHOP inhibitor -4, UPR CHOP act -1, UPR XBP1 act -1 and B2AR ag -3.
For Cc1ccc(Cn2nnc3c(=O)[nH]c(C4CCCN(S(=O)(=O)c5ccccc5)C4)nc32)cc1 (centres undefined) the results were VLA-4 inh 3, CHOP inhibitor 29, UPR CHOP act 0, UPR XBP1 act 0 and B2AR ag -10.
Screening CC(C)C(=O)N1CCN(c2ccccc2NC(=S)NC(=O)Cc2ccccc2)CC1 returned VLA-4 inh -2, UPR CHOP act 1, UPR XBP1 act -1 and B2AR ag 17.
For Cn1c(O)c(/C=C2\C=Nc3ccccc32)sc1=Nc1ccc(C(=O)O)cc1 the results were VLA-4 inh 7, CHOP inhibitor 16, UPR CHOP act 3, UPR XBP1 act -1 and B2AR ag 0.
Screening Cc1ccc(-c2nc3ccccc3o2)cc1NC(=S)NC(=O)c1cccs1 returned VLA-4 inh -1, CHOP inhibitor 82*, UPR CHOP act 2, UPR XBP1 act 5 and B2AR ag -1.
Screening CCOC(=O)c1c(NC(C)=O)sc2c1CCN(Cc1ccccc1)C2 returned VLA-4 inh -16, UPR CHOP act -1, UPR XBP1 act 0 and B2AR ag 7.
Screening Cc1[nH]n(-c2ccccc2)c(=O)c1/C=N/NC(=O)C(C)C returned VLA-4 inh -9, CHOP inhibitor 76*, UPR CHOP act 38, UPR XBP1 act 8 and B2AR ag -6.
`COCCN(CCOC)S(=O)(=O)c1ccc(C(=O)Nc2sc3c(c2C(N)=O)CCCCC3)cc1` gave VLA-4 inh -1, CHOP inhibitor 82*, UPR CHOP act 6, UPR XBP1 act 19 and B2AR ag inactive.
`c1ccc(-c2[nH]ncc2CN2CCN(Cc3ccc4c(c3)OCO4)CC2)cc1` gave VLA-4 inh -5, CHOP inhibitor 7, UPR CHOP act -2, UPR XBP1 act 2 and B2AR ag -2.
Screening CCOC(=O)/C=C/C(=O)Nc1ccccc1-c1ccccc1NC(=O)/C=C/C(=O)OCC returned VLA-4 inh 5, CHOP inhibitor 80* and B2AR ag 25.
`Oc1ccc(N=Nc2ccccc2)o1` gave VLA-4 inh 18, UPR CHOP act 21, UPR XBP1 act -11 and B2AR ag 8.
Screening CCc1cccc(CC)c1NC(=O)COC(=O)c1cccc(S(=O)(=O)N2CCc3ccccc3C2)c1 returned VLA-4 inh -33, CHOP inhibitor 26, UPR CHOP act -1, UPR XBP1 act 4 and B2AR ag -1.
Cc1ccccc1N(CC(=O)N/N=C/c1ccc(Cl)cc1)C(=O)c1ccccc1 was read as VLA-4 inh -3, CHOP inhibitor 72*, UPR CHOP act 7, UPR XBP1 act 1 and B2AR ag 9.
For CCOc1ccc(C(=O)NNC(=O)CCNC(=O)c2ccco2)cc1OC the results were VLA-4 inh 2, UPR CHOP act 0, UPR XBP1 act 2 and B2AR ag -6.
For COC(=O)C1CN(C(=O)COc2ccc(Cl)c(C)c2)c2ccccc2O1 (centres undefined) the results were VLA-4 inh 40, UPR CHOP act 0, UPR XBP1 act -4 and B2AR ag 9.
CC(C)n1ncc(N2CCOCC2)c(Cl)c1=O was read as VLA-4 inh -7, UPR CHOP act -1, UPR XBP1 act 0 and B2AR ag 2.
